In ChEMBL document CHEMBL1139323, “Radiosynthesis, in vitro and in vivo evaluation of 123I-labeled anandamide analogues for mapping brain FAAH” (Bioorg Med Chem, 2009):

Key:
[1] = Drug uptake in NMRI mouse large intestine at 4 to 5 uCi, iv after 10 mins post injection; assay type: ADME, organism-based; settings: in vivo
Outline: (§1)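 Adult male NMRI mice (20–25 g) given 4–5 µCi of 123I-tracer iv via tail vein in ethanol/saline (8:92). Killed by cervical dislocation under isoflurane at set times, n = 3 per time point. Organs removed and weighed, radioactivity gamma-counted. Uptake expressed as %ID/g tissue ± SD.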

[2] = tested on: Plasma; assay: Stability in NMRI mouse plasma at 3 uCi; assay type: ADME, cell-free
Outline: (§2)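 Brain and EDTA plasma from three male NMRI mice, kept on ice, spiked ex vivo with 3 µCi 123I-tracer. Extracted with acetonitrile and centrifuged; supernatant and pellet gamma-counted for extraction efficiency. Supernatant analysed by radio-TLC (silica, hexane/ethyl acetate 4:6) and C18 HPLC (acetonitrile/water/formic acid 80:20:0.1), fractions gamma-counted.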

[3] = tested on: Stomach; assay: Drug uptake in NMRI mouse stomach at 4 to 5 uCi, iv after 1 min post injection; assay type: ADME, organism-based; settings: in vivo; outline: as §1
[4] = Drug uptake in NMRI mouse small intestine at 4 to 5 uCi, iv after 10 mins post injection; assay type: ADME, organism-based; settings: in vivo; outline: as §1
[5] = tested on: Stomach; assay: Drug uptake in NMRI mouse stomach at 4 to 5 uCi, iv after 1 hr post injection; assay type: ADME, organism-based; settings: in vivo; outline: as §1
[6] = tested on: Brain; assay: Drug uptake in NMRI mouse brain at 4 to 5 uCi, iv after 3 mins post injection; assay type: ADME, organism-based; settings: in vivo, 0.05 h
Outline: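 Adult male NMRI mice (20–25 g) given 4–5 µCi radiotracer iv via tail vein in 200 µl ethanol/saline (8:92). Killed by cervical dislocation under isoflurane at set times after injection, n = 3 per time point. Brain removed and weighed, radioactivity gamma-counted. Uptake given as %ID/g tissue ± SD.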

[7] = tested on: Brain; assay: Stability in NMRI mouse brain at 3 uCi; assay type: ADME, tissue-based; outline: as §2
[8] = target: T1, Fatty-acid amide hydrolase 1 (Rattus norvegicus, UniProt P97612); assay: Inhibition of rat recombinant FAAH assessed as [3H]AEA hydrolysis preincubated 15 mins before [3H]AEA substrate addition
T1 sequence (P97612 whole entry): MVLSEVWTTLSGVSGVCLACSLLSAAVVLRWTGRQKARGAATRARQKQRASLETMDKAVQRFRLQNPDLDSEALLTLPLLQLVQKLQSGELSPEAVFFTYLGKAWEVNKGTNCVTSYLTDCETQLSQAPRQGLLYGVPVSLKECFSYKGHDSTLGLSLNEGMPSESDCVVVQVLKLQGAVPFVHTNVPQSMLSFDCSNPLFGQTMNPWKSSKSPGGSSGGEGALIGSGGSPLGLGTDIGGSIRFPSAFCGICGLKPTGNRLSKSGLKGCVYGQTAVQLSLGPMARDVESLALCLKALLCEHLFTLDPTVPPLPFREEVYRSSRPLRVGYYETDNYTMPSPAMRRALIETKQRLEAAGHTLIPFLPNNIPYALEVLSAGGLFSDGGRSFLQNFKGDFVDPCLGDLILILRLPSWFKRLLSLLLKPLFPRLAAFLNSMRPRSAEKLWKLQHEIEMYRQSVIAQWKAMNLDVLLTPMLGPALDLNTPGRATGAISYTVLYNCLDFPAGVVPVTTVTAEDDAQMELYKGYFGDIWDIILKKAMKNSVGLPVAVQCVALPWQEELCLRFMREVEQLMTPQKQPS
Outline: (§3)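 Recombinant MBP-rat FAAH (1.2 µg/assay) in 10 mM Tris-HCl pH 7.6, 1 mM EDTA. Compound used at levels giving 20%, 50% and 80% inhibition and preincubated with enzyme for 15, 30 or 60 min. 2 µM [3H]-AEA then added, 10 min at 37 °C. Aqueous [3H]-ethanolamine counted by scintillation; IC50 by sigmoidal variable-slope fit.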

[9] = target: T1, Fatty-acid amide hydrolase 1; assay: Inhibition of rat recombinant FAAH assessed as [3H]AEA hydrolysis preincubated before [3H]AEA substrate addition; outline: as §3
[10] = target: T1, Fatty-acid amide hydrolase 1; assay: Inhibition of rat recombinant FAAH assessed as [3H]AEA hydrolysis
Outline: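 Recombinant rat FAAH fused to maltose binding protein, 1.2 µg per assay, in 10 mM Tris-HCl pH 7.6 with 1 mM EDTA. Test compound at ten concentrations (5 µM–1.5 nM), no preincubation. [3H]-AEA added at 2 µM final, 10 min at 37 °C. Stopped with chloroform/methanol; [3H]-ethanolamine in aqueous phase counted by scintillation. Three experiments; sigmoidal variable-slope fit of % control.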

[11] = target: T1, Fatty-acid amide hydrolase 1; assay: Inhibition of rat recombinant FAAH assessed as [3H]AEA hydrolysis preincubated 60 mins before [3H]AEA substrate addition; outline: as §3
[12] = target: T1, Fatty-acid amide hydrolase 1; assay: Inhibition of rat recombinant FAAH assessed as [3H]AEA hydrolysis preincubated 30 mins before [3H]AEA substrate addition; outline: as §3
[13] = species: Mus musculus; assay: Stability in NMRI mouse by HPLC; assay type: ADME, organism-based; settings: in vivo
Outline: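 Three male mice injected with about 200 µCi 123I-tracer in ethanol/saline (8:92) and killed at 3 min. Plasma and brain extracted with acetonitrile and centrifuged. Supernatant run on C18 HPLC (acetonitrile/water/formic acid 80:20:0.1, 6 ml/min); 0.5-min fractions gamma-counted, plus radio-TLC.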

[14] = tested on: Brain; assay: Drug uptake in NMRI mouse brain at 4 to 5 uCi, iv after 10 mins post injection; assay type: ADME, organism-based; settings: in vivo; outline: as §1

Compound | Drug uptake [1] [% ID/g] | Stability [2] [%] | Drug uptake [3] [% ID/g] | Drug uptake [4] [% ID/g] | Drug uptake [5] [% ID/g] | Drug uptake [6] [% ID/g] | Stability [7] [%] | IC50 [8] [µM] | IC50 [9] [µM] | IC50 ([10]; read-out: IC50) [µM] | IC50 [11] [µM] | IC50 [12] [µM] | Activity [13] | Drug uptake [14] [% ID/g] | IC50 ([10]; read-out: pIC50 (converted)) [µM]
CCCCC/C=C\C/C=C\CCCCCCCC(=O)NCC[123I] | 1.33 | 94 | 2.58 | 1.84 | 24.57 | 1.23 | 94 |  |  |  |  |  |  |  | 
CCCCC/C=C\C/C=C\C/C=C\C/C=C\CCCC(=O)NCCI |  |  |  |  |  |  |  | 7.93 | 4.31 | 3.14 | 10.1 | 9.89 | Active |  | 
CCCCC/C=C\C/C=C\C/C=C\C/C=C\CCCC(=O)NCC[123I] | 1.04 | 92 | 3.1 | 1.46 | 17.74 |  | 89 |  |  |  |  |  |  | 0.579 | 
CCCCC/C=C\C/C=C\CCCCCCCC(=O)NCCO [LINOLEOYLETHANOLAMIDE] |  |  |  |  |  |  |  |  |  | 7.58 |  |  |  |  | 7.59
CCCCC/C=C\C/C=C\CCCCCCCC(=O)NCCI |  |  |  |  |  |  |  | 6.66 | 6.2 | 5.78 | 7.33 | 7.64 | Active |  | 
